Measured values as given in ChEMBL document CHEMBL4342515, “Boron Accumulation in Brain Tumor Cells through Boc-Protected Tryptophan as a Carrier for Boron Neutron Capture Therapy” (ACS Med Chem Lett, 2020).
The source made the active and inactive calls. The calls are words filed in the database; no cut-off is given here.

Assays:
LN-229 [1] = assay: Cytotoxicity against human LN229 cells assessed as cell viability at 100 uM incubated for 24 hrs by WST-1 assay (reference value: 91 %); assay type: functional; conditions: LN-229, 24 h, read-out: Activity
U-87 MG [2] = assay: Cytotoxicity against human U87MG cells assessed as cell viability at 100 uM incubated for 24 hrs by WST-1 assay (reference value: 97 %); assay type: functional, U-87MG ATCC; conditions: read-out: Activity
[3] = Cytotoxicity against mouse 3T3 cells assessed as cell viability incubated for 24 hrs by WST-1 assay (reference value: 57 %); assay type: cell-based; conditions: NIH3T3 cells, read-out: Activity
U-87 MG [4] = assay: Effect on LAT-1 expression in human U87MG cells at 50 uM incubated for 2 hrs by Western blot analysis; assay type: functional, cell-based; conditions: U-87MG ATCC
Outline: (§1)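 Western blot for LAT-1 protein in the three cell lines after 2 h incubation with the derivatives. Primary antibodies: LAT-1 (1:2500) and α-tubulin (1:5000) as loading reference. Qualitative comparison of expression level.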

[5] = Ratio of drug uptake in human U87MG cells to drug uptake in mouse 3T3 cells measured up to 4 hrs; assay type: ADME, cell-based
[6] = Drug uptake in human LN229 cells at 50 uM measured upto 4 hrs by ICP-MS analysis; assay type: ADME, cell-based; conditions: ln-229, 4 h
Outline: (§2)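 Cellular boron accumulation was measured by ICP-MS as boron concentration (ppm) at time points over the incubation, up to 4 h. Mouse 3T3 cells served as the normal reference for the tumor/normal (T/N) ratio.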

[7] = Aqueous solubility of compound; assay type: physicochemical; conditions: buffer
[8] = Ratio of drug uptake in human LN229 cells to drug uptake in mouse 3T3 cells measured up to 4 hrs; assay type: ADME, cell-based
[9] = Drug uptake in human U87MG cells at 50 uM measured upto 4 hrs by ICP-MS analysis; assay type: ADME, cell-based; conditions: u-87mg atcc; outline: as §2
U-87 MG [10] = assay: Cytotoxicity against human U87MG cells assessed as cell viability at 50 uM incubated for 1 hr followed by neutron irradiation for 3 mins by WST-1 assay; assay type: functional, cell-based; conditions: U-87MG ATCC
NIH3T3 = assay: Downregulation of LAT-1 expression in mouse 3T3 cells at 50 uM incubated for 2 hrs by Western blot analysis; assay type: functional, cell-based; outline: as §1
LN-229 [11] = assay: Effect on LAT-1 expression in human LN229 cells at 50 uM incubated for 2 hrs by Western blot analysis; assay type: functional, cell-based; outline: as §1
[12] = Drug uptake in human U87MG cells at 50 uM incubated for 2 hrs by ICP-MS analysis; assay type: ADME, cell-based; conditions: u-87mg atcc
[13] = Drug uptake in human LN229 cells at 50 uM incubated for 1 hr by ICP-MS analysis; assay type: ADME, cell-based; conditions: ln-229, 1 h
[14] = Ratio of drug uptake in human LN229 cells to drug uptake in mouse 3T3 cells measured at 1 hr; assay type: ADME, cell-based
LN-229 [15] = assay: Cytotoxicity against human LN229 cells assessed as cell viability at 50 uM incubated for 1 hr followed by neutron irradiation for 3 mins by WST-1 assay; assay type: functional, cell-based

Row | SMILES | viability at 100 µM (LN-229 [1]) [%] | viability at 100 µM (U-87 MG [2]) [%] | viability at 24 h [3] [%] | Activity (U-87 MG [4]) | Ratio [5] | Drug uptake [6] | solubility [7] | Ratio [8] | Drug uptake [9] | Activity (U-87 MG [10]) | Activity (NIH3T3) | Activity (LN-229 [11]) | Drug uptake [12] [ppm] | Drug uptake [13] [ppm] | Ratio [14] | Activity (LN-229 [15])
1 | COC(=O)C(Cc1c(B2OC(C)(C)C(C)(C)O2)[nH]c2c(B3OC(C)(C)C(C)(C)O3)cccc12)N=[N+]=[N-] (configuration not stated) | 57.2 | 61.3 | 66.6 |  |  |  |  |  |  |  |  |  |  |  |  | 
2 | COC(=O)C(Cc1cn(C(=O)OC(C)(C)C)c2ccc(B3OC(C)(C)C(C)(C)O3)cc12)N(C(=O)OC(C)(C)C)C(=O)OC(C)(C)C (configuration not stated) | 60.7 | 67.4 | 60.2 | inactive | > 5 | Active | Insoluble | > 5 | Active | Active | Active | inactive | 300 | 450 | > 9.66 | Active
3 | COC(=O)C(Cc1c[nH]c2ccc(B3OC(C)(C)C(C)(C)O3)cc12)NC(C)=O (configuration not stated) | 69.9 | 66.2 | 60.2 | inactive |  | Not Active |  |  | Not Active |  | Active | inactive |  |  |  | 
4 | COC(=O)C(N)Cc1c[nH]c2ccc(B3OC(C)(C)C(C)(C)O3)cc12 (configuration not stated) | 67.3 | 65.8 | 53 | inactive |  | Not Active |  |  | Not Active |  | Active | inactive |  |  |  | 
5 | COC(=O)C(Cc1cn(C(=O)OC(C)(C)C)c2ccc(B3OC(C)(C)C(C)(C)O3)cc12)N(C(C)=O)C(=O)OC(C)(C)C (configuration not stated) | 70.8 | 70.2 | 63.6 |  |  | Active | Insoluble |  | Active | Active |  |  | 300 |  |  | Active
6 | N[C@@H](Cc1ccc(B(O)O)cc1)C(=O)O | 79.6 | 67 | 110 | inactive |  |  |  |  |  | Active | Active | inactive |  | < 50 | 2.3 | Active
7 | COC(=O)C(Cc1cn(C(=O)OC(C)(C)C)c2cc(B3OC(C)(C)C(C)(C)O3)ccc12)N(C(=O)OC(C)(C)C)C(=O)OC(C)(C)C (configuration not stated) | 53.2 | 60.1 | 63.6 | inactive | > 5 | 300 ppm | Insoluble | > 5 | 300 ppm | Active | Active | inactive |  |  |  | Active
